Converted amounts (≈) assume the structure as drawn.
How the values were obtained:
Staphylococcus aureus [1] = assay: Antibacterial activity against methicillin-resistant Staphylococcus aureus clinical isolate 2 incubated for 16 to 18 hrs by broth microdilution method; format: functional
[2] = tested on: Staphylococcus epidermidis; assay: Antibacterial activity against Staphylococcus epidermidis ATCC 12228 incubated for 16 to 18 hrs by broth microdilution method; format: functional
[3] = tested on: Staphylococcus epidermidis; assay: Antibacterial activity against methicillin-resistant Staphylococcus epidermidis ATCC 35984 incubated for 16 to 18 hrs by broth microdilution method; format: functional
Enterococcus faecium [4] = assay: Antibacterial activity against vancomycin-resistant Enterococcus faecium ATCC 700221 incubated for 16 to 18 hrs by broth microdilution method; format: functional
Staphylococcus aureus [5] = assay: Antibiofilm activity against methicillin-resistant Staphylococcus aureus BAA-1707 assessed as biofilm eradication incubated for 24 hrs by CBD assay; format: functional; conditions: for MBC: Staphylococcus aureus, BAA-1707, 24 h
Outline: (§1)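 Calgary Biofilm Device: pegs inoculated with mid-log culture diluted 1,000-fold in TSB + 0.5% glucose, 24 h 37 °C; washed pegs challenged with 2-fold dilutions 24 h 37 °C; pegs moved to fresh TSBG 24 h; MBEC = lowest concentration leaving no turbidity; 2–6 independent experiments.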

Staphylococcus aureus [6] = assay: Antibacterial activity against methicillin-resistant Staphylococcus aureus BAA-1707 incubated for 16 to 18 hrs by broth microdilution method; format: functional
[7] = Induction of hemolysis in human RBC at 200 uM incubated for 1 hr; format: cell-based, Erythrocyte; conditions: red blood cells, read-out: Activity
Outline: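 Human RBCs (EDTA), washed three times in Tris-buffered saline pH 7.2; 2% hRBC with compound at final 200 µM, 1 h 37 °C; supernatant OD405; % hemolysis relative to DMSO (0%) and Triton X (100%).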

Staphylococcus aureus [8] = assay: Antibacterial activity against methicillin-resistant Staphylococcus aureus clinical isolate 2 incubated for 16 hrs by broth microdilution method in presence of Fe2+; format: functional; conditions: isolate 2, 16 h
Staphylococcus aureus [9] = assay: Antibacterial activity against methicillin-resistant Staphylococcus aureus clinical isolate 2 incubated for 16 hrs by broth microdilution method; format: functional; conditions: isolate 2, 16 h
Staphylococcus aureus [10] = assay: Antibiofilm activity against methicillin-resistant Staphylococcus aureus isolate 2 assessed as biofilm eradication incubated for 24 hrs by CBD assay; format: functional; conditions: for MBC: Staphylococcus aureus, isolate 2, 24 h; outline: as §1
[11] = tested on: Staphylococcus epidermidis; assay: Antibacterial activity against methicillin-resistant Staphylococcus epidermidis ATCC 35984 assessed as biofilm eradication incubated for 24 hrs by CBD assay; format: functional; conditions: for MBC: Staphylococcus epidermidis, ATCC 35984, 24 h; outline: as §1
Enterococcus faecium [12] = assay: Antibiofilm activity against […]-resistant Enterococcus faecium ATCC 700221 assessed as biofilm eradication incubated for 24 hrs by CBD assay; format: functional; conditions: for MBC: Enterococcus faecium, ATCC 700221, 24 h; outline: as §1
Staphylococcus aureus [13] = assay: Antibacterial activity against methicillin-resistant Staphylococcus aureus BAA-44 incubated for 16 to 18 hrs by broth microdilution method; format: functional
[14] = tested on: Mycobacterium tuberculosis; assay: Antibacterial activity against Mycobacterium tuberculosis H37Ra ATCC 25177 after 7 days by two-fold serial dilution method; format: functional; conditions: H37Ra ATCC 25177, 168 h
HeLa = assay: Cytotoxicity against human HeLa cells after 24 hrs by LDH release assay; format: cell-based
Outline: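 HeLa in DMEM + 10% FBS, 37 °C 5% CO2, at 70–80% confluence treated with 25, 50, 100 µM for 24 h; DMSO vehicle; Triton X-100 2% v/v max-LDH control, medium-only negative; supernatant with LDH reaction mix 30 min room temperature, stopped, absorbance 490 nm.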

Row | SMILES | MIC (Staphylococcus aureus [1]) [µM] | MIC [2] [µM] | MIC [3] [µM] | MIC (Enterococcus faecium [4]) [µM] | MBEC (Staphylococcus aureus [5]) [µM] | MBC (Staphylococcus aureus [5]) [µM] | MIC (Staphylococcus aureus [6]) [µM] | hemolysis at 1 h, 200 µM [7] [%] | MIC (Staphylococcus aureus [8]) [µM] | MIC (Staphylococcus aureus [9]) [µM] | MBEC (Staphylococcus aureus [10]) [µM] | MBC (Staphylococcus aureus [10]) [µM] | MBEC [11] [µM] | MBC [11] [µM] | MBEC (Enterococcus faecium [12]) [µM] | MBC (Enterococcus faecium [12]) [µM] | MIC (Staphylococcus aureus [13]) [µM] | MIC [14] [µM] | IC50 (HeLa) [µM]
1 | COc1cccc2nc3cc(Cl)c(Cl)cc3nc12 | > 100 | > 100 | > 100 | > 100 |  |  |  |  |  |  |  |  |  |  |  |  |  |  | 
2 | CC(=O)NC[C@H]1CN(c2ccc(N3CCOCC3)c(F)c2)C(=O)O1 [LINEZOLID] | 3.13 (≈ 1.06 µg/mL) |  | 3.13 (≈ 1.06 µg/mL) | 3.13 (≈ 1.06 µg/mL) | >2000 | 31.3 (≈ 10.6 µg/mL) | 12.5 (≈ 4.22 µg/mL) | ≤ 1 | 6.25 | 6.25 (≈ 2.11 µg/mL) |  |  |  |  |  |  |  |  | 
3 | N#CC(C#N)=NNc1cccc(Cl)c1 [CARBONYL CYANIDE M-CHLOROPHENYLHYDRAZONE] |  |  |  |  |  |  |  | 3.5 |  |  | 1000 | 31.3 (≈ 6.4 µg/mL) | 93.8 | 31.3 (≈ 6.4 µg/mL) |  |  |  |  | 
4 | CN[C@@H](CC(C)C)C(=O)N[C@H]1C(=O)N[C@@H](CC(N)=O)C(=O)N[C@H]2C(=O)N[C@H]3C(=O)N[C@H](C(=O)N[C@@H](C(=O)O)c4cc(O)cc(O)c4-c4cc3ccc4O)[C@H](O)c3ccc(c(Cl)c3)Oc3cc2cc(c3O[C@H]2O[C@@H](CO)[C@H](O)[C@@H](O)[C@@H]2O[C@@H]2C[C@@](C)(N)[C@@H](O)[C@@H](C)O2)Oc2ccc(cc2Cl)[C@H]1O |  | 1.17 (≈ 1.7 µg/mL) |  | > 100 | >2000 | 3.9 (≈ 5.65 µg/mL) |  | ≤ 1 |  |  | >2000 | 3 (≈ 4.35 µg/mL) | >2000 | 3 (≈ 4.35 µg/mL) | 150 | > 200 |  |  | 
5 | Oc1c(Br)cc(Br)c2nc3cc(Br)c(Br)cc3nc12 | 6.25 (≈ 3.2 µg/mL) | 0.08 (≈ 0.0409 µg/mL) |  | 0.39 (≈ 0.2 µg/mL) | 50 | 6.25 (≈ 3.2 µg/mL) | 12.5 (≈ 6.4 µg/mL) | ≤ 1 |  |  |  |  | 6.25 | 1.56 (≈ 0.798 µg/mL) | 0.39 | 0.39 (≈ 0.2 µg/mL) | 25 (≈ 12.8 µg/mL) | > 50 | > 100
6 | Oc1c(I)cc(Cl)c2nc3ccccc3nc12 | 25 (≈ 8.91 µg/mL) | 25 (≈ 8.91 µg/mL) | 25 (≈ 8.91 µg/mL) | 6.25 (≈ 2.23 µg/mL) |  |  | 3.13 (≈ 1.12 µg/mL) | ≤ 1 |  |  | 250 | 93.8 (≈ 33.4 µg/mL) | 250 | 125 (≈ 44.6 µg/mL) |  |  | 12.5 (≈ 4.46 µg/mL) |  | 
7 | Oc1c(Br)cc(Br)c2nc3ccc(Br)cc3nc12 |  | 3.13 (≈ 1.35 µg/mL) | 3.13 (≈ 1.35 µg/mL) | 0.78 (≈ 0.338 µg/mL) | 12.5 | 12.5 (≈ 5.41 µg/mL) | 0.2 (≈ 0.0866 µg/mL) | 2.1 |  |  | 25 | 50 (≈ 21.6 µg/mL) |  |  |  |  |  |  | 
8 | Oc1c(Br)cc(Br)c2nc3cc4ccccc4cc3nc12 | > 100 | 12.5 (≈ 5.05 µg/mL) |  |  |  |  | 50 (≈ 20.2 µg/mL) | ≤ 1 |  |  | >200 | 200 (≈ 80.8 µg/mL) |  |  |  |  | 75 (≈ 30.3 µg/mL) |  | 
9 | Oc1cccc2nc3cc(Cl)c(Cl)cc3nc12 | > 100 | > 100 | > 100 | > 100 |  |  |  |  |  |  |  |  |  |  |  |  |  |  | 
10 | Oc1c(Br)cc(Cl)c2nc3ccccc3nc12 | 1.56 (≈ 0.483 µg/mL) |  | 1.56 (≈ 0.483 µg/mL) | 6.25 (≈ 1.93 µg/mL) |  |  |  | ≤ 1 |  |  | 375 | 46.9 (≈ 14.5 µg/mL) | 46.9 | 11.7 (≈ 3.62 µg/mL) | 3.9 | 7.8 (≈ 2.41 µg/mL) | 1.56 (≈ 0.483 µg/mL) |  | > 100
11 | CN[C@@H]1[C@H](O[C@H]2[C@H](O[C@H]3[C@H](O)[C@@H](O)[C@H](N=C(N)N)[C@@H](O)[C@@H]3N=C(N)N)O[C@@H](C)[C@]2(O)C=O)O[C@@H](CO)[C@H](O)[C@H]1O [STREPTOMYCIN] |  |  |  |  |  |  |  |  |  |  |  |  |  |  |  |  |  | 1.32 (≈ 0.768 µg/mL) | 
12 | Oc1c(I)cc(Br)c2nc3ccccc3nc12 |  |  |  | 6.25 (≈ 2.51 µg/mL) |  |  |  |  |  |  | 250 | 46.9 (≈ 18.8 µg/mL) |  |  |  |  |  |  | 
13 | Oc1c(Cl)cc(Cl)c2nc3ccccc3nc12 | 3.13 (≈ 0.83 µg/mL) | 3.13 (≈ 0.83 µg/mL) | 3.13 (≈ 0.83 µg/mL) | 12.5 (≈ 3.31 µg/mL) |  |  | 3.13 (≈ 0.83 µg/mL) | ≤ 1 |  |  | >1000 | 62.5 (≈ 16.6 µg/mL) |  |  |  |  | 3.13 (≈ 0.83 µg/mL) |  | 
14 | Oc1c(I)cc(I)c2nccnc12 | 3.13 (≈ 1.25 µg/mL) | 6.25 (≈ 2.49 µg/mL) | 3.13 (≈ 1.25 µg/mL) | 12.5 (≈ 4.97 µg/mL) |  |  | 1.56 (≈ 0.621 µg/mL) | ≤ 1 |  |  | >2000 | > 2000 | >1000 | 750 (≈ 298 µg/mL) |  |  | 1.56 (≈ 0.621 µg/mL) |  | 
